From ChEMBL document CHEMBL4834429, “Discovery of Nanomolar Melanocortin-3 Receptor (MC3R)-Selective Small Molecule Pyrrolidine Bis-Cyclic Guanidine Agonist Compounds Via a High-Throughput "Unbiased" Screening Campaign” (J Med Chem, 2021)

What was measured:
Format in all cases: functional, cell-based
[1] = molecular target: Melanocyte-stimulating hormone receptor (Mus musculus, UniProt Q01727); assay: Agonist activity at mouse melanocortin receptor 1 expressed in HEK293 cells assessed as stimulation of intracellular cAMP accumulation incubated for 24 hrs by beta-galactosidase reporter gene assay
Chain of Melanocyte-stimulating hormone receptor (Q01727 whole entry): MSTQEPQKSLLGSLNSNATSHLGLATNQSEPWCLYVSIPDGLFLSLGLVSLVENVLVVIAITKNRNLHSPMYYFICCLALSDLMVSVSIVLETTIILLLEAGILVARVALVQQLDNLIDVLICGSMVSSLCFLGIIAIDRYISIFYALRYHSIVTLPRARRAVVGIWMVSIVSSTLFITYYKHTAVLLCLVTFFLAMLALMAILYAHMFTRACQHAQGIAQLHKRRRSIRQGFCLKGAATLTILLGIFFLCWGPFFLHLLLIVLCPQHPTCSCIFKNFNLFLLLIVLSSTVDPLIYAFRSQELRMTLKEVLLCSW

Melanocortin receptor 3 [2] = molecular target: T1, Melanocortin receptor 3 (Mus musculus, UniProt P33033); assay: Antagonist activity at mouse melanocortin receptor 3 expressed in HEK293 cells assessed as inhibition of NDP-MSH-induced intracellular cAMP accumulation incubated for 24 hrs by beta-galactosidase reporter gene assay
T1 sequence (P33033 whole entry): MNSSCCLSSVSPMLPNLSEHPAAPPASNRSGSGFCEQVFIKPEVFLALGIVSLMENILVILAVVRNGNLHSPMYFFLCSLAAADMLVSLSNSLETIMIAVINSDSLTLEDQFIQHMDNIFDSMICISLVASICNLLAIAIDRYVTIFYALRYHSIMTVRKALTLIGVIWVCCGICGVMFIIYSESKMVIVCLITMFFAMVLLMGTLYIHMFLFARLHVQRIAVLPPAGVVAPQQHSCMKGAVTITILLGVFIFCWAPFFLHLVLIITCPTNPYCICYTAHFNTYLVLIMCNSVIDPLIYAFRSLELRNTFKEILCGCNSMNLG

[3] = molecular target: Melanocortin receptor 4 (Mus musculus) (UniProt P56450); assay: Agonist activity at mouse melanocortin receptor 4 expressed in HEK293 cells assessed as stimulation of intracellular cAMP accumulation at 10 uM incubated for 24 hrs by beta-galactosidase reporter gene assay relative to control
Chain of Melanocortin receptor 4 (Mus musculus) (P56450 whole entry): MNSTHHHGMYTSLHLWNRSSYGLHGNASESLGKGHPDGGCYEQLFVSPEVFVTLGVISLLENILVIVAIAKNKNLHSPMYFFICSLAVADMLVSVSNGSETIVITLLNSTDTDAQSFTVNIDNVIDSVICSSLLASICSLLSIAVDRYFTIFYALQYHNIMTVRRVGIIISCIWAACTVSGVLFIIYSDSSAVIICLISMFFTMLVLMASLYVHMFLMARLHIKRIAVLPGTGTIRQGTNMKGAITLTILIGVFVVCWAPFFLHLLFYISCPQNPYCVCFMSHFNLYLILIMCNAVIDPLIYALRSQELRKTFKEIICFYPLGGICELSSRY
Outline: (§1)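 After lysis, ONPG hydrolysis was read at 405 nm and normalized to Bradford protein and maximal NDP-MSH response. Duplicates, ≥3 independent experiments; 100 μM dropped from fits where toxic.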

Melanocortin receptor 5 = Melanocortin receptor 5 (Mus musculus, UniProt P41149); assay: Agonist activity at mouse melanocortin receptor 5 expressed in HEK293 cells assessed as stimulation of intracellular cAMP accumulation incubated for 24 hrs by beta-galactosidase reporter gene assay
Chain of Melanocortin receptor 5 (P41149 whole entry): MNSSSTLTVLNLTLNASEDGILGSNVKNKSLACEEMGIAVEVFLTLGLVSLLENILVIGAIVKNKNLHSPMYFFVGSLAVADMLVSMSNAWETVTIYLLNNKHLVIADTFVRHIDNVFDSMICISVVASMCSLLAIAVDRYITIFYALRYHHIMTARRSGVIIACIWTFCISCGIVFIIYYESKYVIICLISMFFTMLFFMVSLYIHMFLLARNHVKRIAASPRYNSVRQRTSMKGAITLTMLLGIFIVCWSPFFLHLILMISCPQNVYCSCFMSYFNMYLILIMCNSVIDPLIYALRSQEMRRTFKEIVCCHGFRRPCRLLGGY

[4] = molecular target: Melanocyte-stimulating hormone receptor (Mus musculus) (UniProt Q01727); assay: Agonist activity at mouse melanocortin receptor 1 expressed in HEK293 cells assessed as stimulation of intracellular cAMP accumulation at 10 uM incubated for 24 hrs by beta-galactosidase reporter gene assay relative to control; outline: as §1
Chain of Melanocyte-stimulating hormone receptor (Mus musculus) (Q01727 whole entry, looked up): as the sequence (Q01727 whole entry) above

[5] = molecular target: Melanocortin receptor 3 (Mus musculus) (UniProt P33033); assay: Agonist activity at mouse melanocortin receptor 3 expressed in HEK293 cells assessed as stimulation of intracellular cAMP accumulation at 10 uM incubated for 24 hrs by beta-galactosidase reporter gene assay relative to control; outline: as §1
Chain of Melanocortin receptor 3 (Mus musculus) (P33033 whole entry): as the sequence (P33033 whole entry) above

Melanocortin receptor 4 [6] = molecular target: T2, Melanocortin receptor 4 (Mus musculus, UniProt P56450); assay: Agonist activity at mouse melanocortin receptor 4 expressed in HEK293 cells assessed as stimulation of intracellular cAMP accumulation incubated for 24 hrs by beta-galactosidase reporter gene assay; outline: as §1
T2 sequence (P56450 whole entry): as the sequence (P56450 whole entry) above

Melanocortin receptor 3 [7] = molecular target: T1, Melanocortin receptor 3; assay: Agonist activity at mouse melanocortin receptor 3 expressed in HEK293 cells assessed as stimulation of intracellular cAMP accumulation incubated for 24 hrs by beta-galactosidase reporter gene assay
[8] = molecular target: Melanocortin receptor 5 (Mus musculus) (UniProt P41149); assay: Agonist activity at mouse melanocortin receptor 5 expressed in HEK293 cells assessed as stimulation of intracellular cAMP accumulation at 10 uM incubated for 24 hrs by beta-galactosidase reporter gene assay relative to control; conditions: filed as agonist, time 6.0 hrs, in the assay text read “6 hrs” for “24 hrs”; outline: as §1
Chain of Melanocortin receptor 5 (Mus musculus) (P41149 whole entry): as the sequence (P41149 whole entry) above

Melanocortin receptor 4 [9] = molecular target: T2, Melanocortin receptor 4; assay: Antagonist activity at mouse melanocortin receptor 4 expressed in HEK293 cells assessed as inhibition of NDP-MSH-induced intracellular cAMP accumulation incubated for 24 hrs by beta-galactosidase reporter gene assay; conditions: read-out: pA2 (converted)

SMILES | EC50 [1] [nM] | Emax ([3]; filed as agonist) [%] | EC50 (Melanocortin receptor 5) [nM] | Emax ([5]; filed as agonist) [%] | EC50 (Melanocortin receptor 3 [7]) [nM] | other results
CCC[C@@H]1CN([C@H](Cc2ccccc2)CN2CCC[C@H]2CN2C(=N)NC[C@H]2C(C)C)C(=N)N1CCCC(C)C | 22900 | 41 | 2030 | – | – | EC50 (Melanocortin receptor 3 [2]): > 100000 nM
CCC[C@@H]1CN([C@H](Cc2ccccc2)CN2CCC[C@H]2CN2C(=N)NC[C@H]2CC(C)C)C(=N)N1CC1CCC(C(C)(C)C)CC1 (stereo not given in full) | – | – | 480 | 73 | – | Emax [3]: 28%; Emax [4]: 38%
CC(C)CCCN1C(=N)N([C@H](Cc2ccccc2)CN2CCC[C@H]2CN2C(=N)NC[C@H]2CC(C)C)C[C@H]1[C@@H](C)O | – | – | – | – | – | EC50 (Melanocortin receptor 3 [2]): > 100000 nM; Emax [8]: 77%; Emax ([4]; filed as agonist): 62%
CC(C)C[C@@H]1CNC(=N)N1C[C@@H]1CCCN1C[C@@H](Cc1ccccc1)N1C[C@@H]([C@@H](C)O)N(CC2CCC(C(C)(C)C)CC2)C1=N (stereo not given in full) | – | – | 530 | – | 310 | Emax ([4]; filed as agonist): 58%
CCC[C@@H]1CN([C@H](Cc2ccccc2)CN2CCC[C@H]2CN2C(=N)NC[C@H]2C(C)C)C(=N)N1CC1CCC(C(C)(C)C)CC1 (stereo not given in full) | 2300 | – | 940 | – | 6200 | Emax [3]: 27%
CC(C)CCCN1C(=N)N([C@H](CC2CCCCC2)CN2CCC[C@H]2CN2C(=N)NC[C@H]2CC(C)C)C[C@H]1[C@@H](C)O | 7300 | 10 | 630 | 58 | – | –
CC(C)C[C@@H]1CNC(=N)N1C[C@@H]1CCCN1C[C@@H](CC1CCCCC1)N1C[C@@H]([C@@H](C)O)N(CC2CCC(C(C)(C)C)CC2)C1=N (stereo not given in full) | 300 | 45 | 140 | – | 210 | EC50 (Melanocortin receptor 4 [6]): 270 nM
CC(C)C[C@@H]1CNC(=N)N1C[C@@H]1CCCN1C[C@@H](Cc1ccccc1)N1C[C@@H]([C@@H](C)O)N(CC23CC4CC(CC(C4)C2)C3)C1=N | – | 58 | 810 | – | 360 | Kb (Melanocortin receptor 4 [9]): 1580 nM; Emax ([4]; filed as agonist): 41%
CC(C)CCCN1C(=N)N([C@H](Cc2ccccc2)CN2CCC[C@H]2CN2C(=N)NC[C@H]2C(C)C)C[C@H]1[C@@H](C)O | – | – | – | – | – | EC50 (Melanocortin receptor 3 [2]): > 100000 nM; Emax [8]: 40%; Emax ([4]; filed as agonist): 51%
CC(C)CCCN1C(=N)N([C@H](CC2CCCCC2)CN2CCC[C@H]2CN2C(=N)NC[C@H]2C(C)C)C[C@H]1C(C)C | 6100 | 51 | 1700 | 51 | – | –
CCC[C@@H]1CN([C@H](CC2CCCCC2)CN2CCC[C@H]2CN2C(=N)NC[C@H]2C(C)C)C(=N)N1CC1CCC(C(C)(C)C)CC1 (stereo not given in full) | – | 50 | 540 | – | 350 | Kb (Melanocortin receptor 4 [9]): 1580 nM; Emax ([4]; filed as agonist): 51%
O=C(N[C@@H](Cc1ccc(Cl)cc1)C(=O)N1CCC(Cn2cncn2)(C2CCCCC2)CC1)[C@H]1Cc2ccccc2CN1 | – | – | – | – | – | EC50 (Melanocortin receptor 4 [6]): 0.9 nM
CC(C)[C@@H]1CNC(=N)N1C[C@@H]1CCCN1C[C@@H](CC1CCCCC1)N1C[C@@H]([C@@H](C)O)N(CC2CCC(C(C)(C)C)CC2)C1=N (stereo not given in full) | 300 | 41 | 150 | – | 220 | Kb (Melanocortin receptor 4 [9]): 1260 nM
CC(C)C[C@@H]1CNC(=N)N1C[C@@H]1CCCN1C[C@@H](Cc1ccccc1)N1C[C@@H](C(C)C)N(CC23CC4CC(CC(C4)C2)C3)C1=N | 15500 | – | 440 | 67 | – | EC50 (Melanocortin receptor 4 [6]): 8200 nM
CC(C)[C@@H]1CNC(=N)N1C[C@@H]1CCCN1C[C@@H](CC1CCCCC1)N1C[C@@H](C(C)C)N(CC2CCC(C(C)(C)C)CC2)C1=N (stereo not given in full) | 290 | – | 510 | – | 4300 | Emax [3]: 28%
CC(C)[C@@H]1CNC(=N)N1C[C@@H]1CCCN1C[C@@H](CC1CCCCC1)N1C[C@@H]([C@@H](C)O)N(CC23CC4CC(CC(C4)C2)C3)C1=N | 200 | 49 | 600 | – | 370 | Kb (Melanocortin receptor 4 [9]): 1580 nM
CC(C)CCCN1C(=N)N([C@H](Cc2ccccc2)CN2CCC[C@H]2CN2C(=N)NC[C@H]2CC(C)C)C[C@H]1C(C)C | – | 10 | 1260 | – | – | –
CC(C)C[C@@H]1CNC(=N)N1C[C@@H]1CCCN1C[C@@H](CC1CCCCC1)N1C[C@@H](C(C)C)N(CC23CC4CC(CC(C4)C2)C3)C1=N | 570 | 50 | 500 | 70 | – | –
CC(C)[C@@H]1CNC(=N)N1C[C@@H]1CCCN1C[C@@H](Cc1ccccc1)N1C[C@@H](C(C)C)N(CC23CC4CC(CC(C4)C2)C3)C1=N | 47800 | 54 | 660 | – | 4000 | –
CC(C)[C@@H]1CNC(=N)N1C[C@@H]1CCCN1C[C@@H](Cc1ccccc1)N1C[C@@H]([C@@H](C)O)N(CC2CCC(C(C)(C)C)CC2)C1=N (stereo not given in full) | 600 | – | 490 | – | 420 | Kb (Melanocortin receptor 4 [9]): 316 nM

The next lines start with results.

EC50 [1] [nM] | Emax ([3]; filed as agonist) [%] | EC50 (Melanocortin receptor 5) [nM] | Emax ([5]; filed as agonist) [%] | EC50 (Melanocortin receptor 3 [7]) [nM] | SMILES | other results
7000 | – | 610 | 74 | – | CCC[C@@H]1CN([C@H](Cc2ccccc2)CN2CCC[C@H]2CN2C(=N)NC[C@H]2CC(C)C)C(=N)N1CC12CC3CC(CC(C3)C1)C2 | EC50 (Melanocortin receptor 4 [6]): 1330 nM
10200 | – | 1600 | – | – | CC(C)CCCN1C(=N)N([C@H](Cc2ccccc2)CN2CCC[C@H]2CN2C(=N)NC[C@H]2C(C)C)C[C@H]1C(C)C | EC50 (Melanocortin receptor 3 [2]): > 100000 nM; Emax [3]: 21%
– | 40 | 1040 | 51 | – | CCC[C@@H]1CN([C@H](CC2CCCCC2)CN2CCC[C@H]2CN2C(=N)NC[C@H]2C(C)C)C(=N)N1CCCC(C)C | Emax ([4]; filed as agonist): 51%
330 | 55 | 340 | – | 240 | CC(C)C[C@@H]1CNC(=N)N1C[C@@H]1CCCN1C[C@@H](CC1CCCCC1)N1C[C@@H]([C@@H](C)O)N(CC23CC4CC(CC(C4)C2)C3)C1=N | EC50 (Melanocortin receptor 4 [6]): 650 nM
– | – | 0.7 | – | – | CSCC[C@H](NC(=O)[C@H](CO)NC(=O)[C@H](Cc1ccc(O)cc1)NC(=O)[C@@H](N)CO)C(=O)N[C@@H](CCC(=O)O)C(=O)N[C@@H](Cc1c[nH]cn1)C(=O)N[C@@H](Cc1ccccc1)C(=O)N[C@@H](CCCN=C(N)N)C(=O)N[C@@H](Cc1c[nH]c2ccccc12)C(=O)NCC(=O)N[C@@H](CCCCN)C(=O)N1CCC[C@H]1C(=O)N[C@H](C(=O)O)C(C)C | EC50 (Melanocortin receptor 4 [6]): 1.6 nM
6800 | – | 560 | 62 | – | CC(C)C[C@@H]1CNC(=N)N1C[C@@H]1CCCN1C[C@@H](Cc1ccccc1)N1C[C@@H](C(C)C)N(CC2CCC(C(C)(C)C)CC2)C1=N (stereo not given in full) | –
440 | 75 | 180 | – | 360 | CC(C)[C@@H]1CNC(=N)N1C[C@@H]1CCCN1C[C@@H](Cc1ccccc1)N1C[C@@H]([C@@H](C)O)N(CC23CC4CC(CC(C4)C2)C3)C1=N | EC50 (Melanocortin receptor 4 [6]): 580 nM; Kb (Melanocortin receptor 4 [9]): 1580 nM
– | – | 560 | 69 | – | CC(C)C[C@@H]1CNC(=N)N1C[C@@H]1CCCN1C[C@@H](CC1CCCCC1)N1C[C@@H](C(C)C)N(CC2CCC(C(C)(C)C)CC2)C1=N (stereo not given in full) | Kb (Melanocortin receptor 4 [9]): 3160 nM; Emax ([4]; filed as agonist): 54%
300 | 40 | 580 | – | 3700 | CC(C)[C@@H]1CNC(=N)N1C[C@@H]1CCCN1C[C@@H](CC1CCCCC1)N1C[C@@H](C(C)C)N(CC23CC4CC(CC(C4)C2)C3)C1=N | –
500 | 65 | 530 | 75 | – | CCC[C@@H]1CN([C@H](CC2CCCCC2)CN2CCC[C@H]2CN2C(=N)NC[C@H]2CC(C)C)C(=N)N1CC1CCC(C(C)(C)C)CC1 (stereo not given in full) | –
– | 51 | 470 | 67 | – | CCC[C@@H]1CN([C@H](CC2CCCCC2)CN2CCC[C@H]2CN2C(=N)NC[C@H]2CC(C)C)C(=N)N1CC12CC3CC(CC(C3)C1)C2 | Emax ([4]; filed as agonist): 70%
2300 | – | 1800 | 58 | – | CCC[C@@H]1CN([C@H](CC2CCCCC2)CN2CCC[C@H]2CN2C(=N)NC[C@H]2CC(C)C)C(=N)N1CCCC(C)C | EC50 (Melanocortin receptor 4 [6]): 6700 nM
700 | – | 740 | – | 5200 | CC(C)CCCN1C(=N)N([C@H](CC2CCCCC2)CN2CCC[C@H]2CN2C(=N)NC[C@H]2C(C)C)C[C@H]1[C@@H](C)O | –
– | 51 | 1850 | – | – | CC(C)CCCN1C(=N)N([C@H](CC2CCCCC2)CN2CCC[C@H]2CN2C(=N)NC[C@H]2CC(C)C)C[C@H]1C(C)C | Emax ([4]; filed as agonist): 50%; Emax [5]: 33%
29100 | – | 600 | 68 | – | CC(C)[C@@H]1CNC(=N)N1C[C@@H]1CCCN1C[C@@H](Cc1ccccc1)N1C[C@@H](C(C)C)N(CC2CCC(C(C)(C)C)CC2)C1=N (stereo not given in full) | –
